Measured values: publication PMC5873441 (Diabetes, Obesity & Metabolism, 2018)
Read-outs that look alike come from different tables or passages of the source.

Key:
[1] = system: plasma protein (albumin); format: in vitro ADME, human; conditions: surface plasmon resonance, in vitro on blood samples taken prior to dosing; across all hepatic function groups
[2] = format: in vivo, human
Method in brief: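 Adults with normal hepatic function or mild, moderate or severe impairment (Child–Pugh), matched for age, sex and weight, each got one 0.5 mg s.c. thigh injection by pen. Plasma was sampled from pre-dose to 840 h and stored at −20°C. Proteins were precipitated, then LC‐MS/MS (0.729–60.8 nmol/L, analogue internal standard). AUC by non-compartmental methods; CL/F = dose/AUC0‐∞. Group ratios vs normal, with 90% CI.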

[3] = cited from earlier work
[4] = Safety and tolerability of a single 0.5 mg dose; format: in vivo, human; conditions: single s.c. 0.5 mg
Method in brief: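 After one 0.5 mg s.c. thigh dose, participants stayed in-house ≥5 days, then had visits on days 7, 8, 15, 22 and 29 and follow-up on day 36. Monitoring covered adverse events, hypoglycaemic episodes, haematology, biochemistry (amylase, lipase), coagulation, calcitonin, urinalysis, vital signs, physical examination, ECG and fasting plasma glucose.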

[5] = human, single s.c. 0.5 mg, mild hepatic impairment, n = 8

CC[C@H](C)[C@H](NC(=O)[C@H](Cc1ccccc1)NC(=O)[C@H](CCC(=O)O)NC(=O)[C@H](CCCCNC(=O)COCCOCCNC(=O)COCCOCCNC(=O)CC[C@H](NC(=O)CCCCCCCCCCCCCCCCC(=O)O)C(=O)O)NC(=O)[C@H](C)NC(=O)[C@H](C)NC(=O)[C@H](CCC(N)=O)NC(=O)CNC(=O)[C@H](CCC(=O)O)NC(=O)[C@H](CC(C)C)NC(=O)[C@H](Cc1ccc(O)cc1)NC(=O)[C@H](CO)NC(=O)[C@H](CO)NC(=O)[C@@H](NC(=O)[C@H](CC(=O)O)NC(=O)[C@H](CO)NC(=O)[C@@H](NC(=O)[C@H](Cc1ccccc1)NC(=O)[C@@H](NC(=O)CNC(=O)[C@H](CCC(=O)O)NC(=O)C(C)(C)NC(=O)[C@@H](N)Cc1cnc[nH]1)[C@@H](C)O)[C@@H](C)O)C(C)C)C(=O)N[C@@H](C)C(=O)N[C@@H](Cc1c[nH]c2ccccc12)C(=O)N[C@@H](CC(C)C)C(=O)N[C@H](C(=O)N[C@@H](CCCNC(=N)N)C(=O)NCC(=O)N[C@@H](CCCNC(=N)N)C(=O)NCC(=O)O)C(C)C [semaglutide]
median fraction of unbound semaglutide [1]: < 1%
AUC0‐last, ER (90% CI) vs no impairment ([2]; estimated ratio mild impairment/no impairment): 0.96 (0.76, 1.20)
Cmax, ER (90% CI) vs no impairment ([2]; estimated ratio mild impairment/normal function): 0.99 (0.80, 1.23)
AUC0‐∞, ER (90% CI) vs no impairment ([2]; estimated ratio mild impairment/normal function, single s.c. 0.5 mg): 0.95 (0.77, 1.16)
AUC0‐last, ER (90% CI) vs no impairment ([2]; estimated ratio moderate impairment/no impairment): 1.03 (0.92, 1.15)
Cmax, ER (90% CI) vs no impairment ([2]; estimated ratio moderate impairment/normal function): 1.02 (0.88, 1.18)
AUC0‐∞, ER (90% CI) vs no impairment ([2]; estimated ratio moderate impairment/normal function, single s.c. 0.5 mg): 1.02 (0.93, 1.12)
AUC0‐last, ER (90% CI) vs no impairment ([2]; estimated ratio severe impairment/no impairment): 0.93 (0.77, 1.13)
Cmax, ER (90% CI) vs no impairment ([2]; estimated ratio severe impairment/normal function): 1.15 (0.89, 1.48)
AUC0‐∞, ER (90% CI) vs no impairment ([2]; estimated ratio severe impairment/normal function, single s.c. 0.5 mg): 0.97 (0.84, 1.12)
AUC0‐last, estimated mean ([2]; human, single s.c. 0.5 mg, plasma LC-MS/MS, no hepatic impairment, n = 18): 2731 nmol^×h/L
AUC0‐last, estimated mean [2, 5]: 2621 nmol^×h/L
Tmax, median [2, 5]: 65.9 h
AUC0‐last, estimated mean ([2]; human, single s.c. 0.5 mg, moderate hepatic impairment, n = 10): 2807 nmol^×h/L
AUC0‐last, estimated mean ([2]; human, single s.c. 0.5 mg, severe hepatic impairment, n = 7): 2539 nmol^×h/L
CL/F, geometric mean (CV) ([2]; total apparent clearance, CV in %, severe hepatic impairment, n = 7): 0.043 (10.0) L/h
exposure in people with renal impairment vs normal renal function ([3]; after adjusting for specific baseline characteristics): comparable
administered dose excreted in urine as intact semaglutide ([3]; human, radioactive‐labelled compound): 3.1%
serious adverse events or events leading to participant withdrawal ([4]; all groups): No serious adverse events
severe hypoglycaemic episodes ([4]; all groups): No severe hypoglycaemic episodes
changes in vital signs, clinical laboratory assessments, physical examination or ECG ([4]; normal or impaired hepatic function): No clinically relevant changes
